Reference: ChEMBL document CHEMBL1155459, “On-bead screening of a combinatorial fumaric acid derived peptide library yields antiplasmodial cysteine protease inhibitors with unusual peptide sequences” (J Med Chem, 2009)
Square brackets hold non-standard residues; d marks the D form. Peptide text beside a SMILES is read from it. * marks the point of attachment. Fumaroyl(AlaGlyPheOH) = C[C@H](NC(=O)/C=C/C(=O)*)C(=O)NCC(=O)N[C@@H](Cc1ccccc1)C(=O)O; Chg = N[C@H](C(=O)O)C1CCCCC1; Dap = NC[C@H](N)C(=O)O

Tests used:
[1] = Inhibition of Plasmodium falciparum falcipain-2 after 12 hrs by fluorescence spectroscopy-based on-bead assay; parameters: concentration or dose not given beside the values; conditions: concentration not given here
Outline: (§1)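 Library members on resin (PEGA, theoretical loading 0.40 mmol/g; added as DMSO suspension, 0.64 mM final inhibitor) preincubated with enzyme 12 h, then Cbz-Phe-Arg-AMC 40 μM added; AMC release followed by fluorescence (ex 380/em 460 nm). Kinetics compared with inhibitor-free amino-PEGA resin.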

[2] = biological target: Rhodesain (Trypanosoma brucei rhodesiense) (UniProt Q95PM0); assay: Inhibition of Trypanosoma brucei rhodesiense rhodesain after 12 hrs by fluorescence spectroscopy-based on-bead assay; parameters: concentration or dose not given beside the values; conditions: concentration not given here; outline: as §1
Rhodesain (Trypanosoma brucei rhodesiense), sequence (Q95PM0 1-450): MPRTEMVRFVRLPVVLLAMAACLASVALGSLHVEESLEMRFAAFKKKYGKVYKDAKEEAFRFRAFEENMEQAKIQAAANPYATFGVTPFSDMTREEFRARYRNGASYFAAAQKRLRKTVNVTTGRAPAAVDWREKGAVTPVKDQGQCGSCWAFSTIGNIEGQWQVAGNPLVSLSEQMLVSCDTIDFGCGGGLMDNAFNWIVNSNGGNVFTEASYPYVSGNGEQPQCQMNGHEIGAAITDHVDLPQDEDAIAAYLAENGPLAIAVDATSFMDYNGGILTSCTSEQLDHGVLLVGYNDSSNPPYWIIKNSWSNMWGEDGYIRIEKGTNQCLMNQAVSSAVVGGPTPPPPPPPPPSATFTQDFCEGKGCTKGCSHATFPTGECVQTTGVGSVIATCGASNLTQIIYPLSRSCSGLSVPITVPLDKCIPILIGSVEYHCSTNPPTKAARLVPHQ

SMILES	inhibition [1] [%]	inhibition [2] [%]
CC(=O)NC[C@H](NC(=O)/C=C/C(=O)N[C@@H](C)C(=O)NCC(=O)N[C@@H](Cc1ccccc1)C(=O)O)C(=O)N[C@@H](CC(C)C)C(=O)N[C@@H](CC(C)C)C(=O)N[C@H](C(N)=O)C(C)C (HELM PEPTIDE1{[C[C@H](NC(=O)/C=C/C(=O)[*:2])C(=O)NCC(=O)N[C@@H](Cc1ccccc1)C(=O)O].[O=C([C@H](CN[*:3])N[*:1])[*:2]].L.L.V.[am]}|PEPTIDE2{[ac]}$PEPTIDE1,PEPTIDE2,2:R3-1:R2$$$V2.0)	41	63
CC[C@H](C)[C@H](NC(=O)[C@H](Cc1ccccc1)NC(=O)/C=C/C(=O)NCC(=O)NCC(=O)N[C@@H](Cc1ccccc1)C(=O)O)C(=O)N[C@H](C(=O)N[C@H](C(N)=O)C(C)C)C(C)C (HELM PEPTIDE1{[O=C(/C=C/C(=O)[*:2])NCC(=O)NCC(=O)N[C@@H](Cc1ccccc1)C(=O)O].F.I.V.V.[am]}$$$$V2.0)	58	50
CC(C)C[C@H](NC(=O)[C@H](Cc1ccccc1)NC(=O)[C@H](Cc1ccccc1)NC(=O)/C=C/C(=O)N[C@@H](C)C(=O)NCC(=O)N[C@@H](Cc1ccccc1)C(=O)O)C(=O)N[C@H](C(N)=O)C(C)C (HELM PEPTIDE1{[C[C@H](NC(=O)/C=C/C(=O)[*:2])C(=O)NCC(=O)N[C@@H](Cc1ccccc1)C(=O)O].F.F.L.V.[am]}$$$$V2.0)	47	54
CC(C)C[C@H](NC(=O)[C@H](CCC(N)=O)NC(=O)/C=C/C(=O)NCC(=O)NCC(=O)N[C@@H](Cc1ccccc1)C(=O)O)C(=O)N[C@@H](CC(C)C)C(=O)N[C@H](C(N)=O)C(C)C (HELM PEPTIDE1{[O=C(/C=C/C(=O)[*:2])NCC(=O)NCC(=O)N[C@@H](Cc1ccccc1)C(=O)O].Q.L.L.V.[am]}$$$$V2.0)	42	69
CC(C)C[C@H](NC(=O)[C@H](C)NC(=O)/C=C/C(=O)N[C@@H](C)C(=O)NCC(=O)N[C@@H](Cc1ccccc1)C(=O)O)C(=O)N[C@H](C(=O)N[C@H](C(N)=O)C(C)C)C(C)C (HELM PEPTIDE1{[C[C@H](NC(=O)/C=C/C(=O)[*:2])C(=O)NCC(=O)N[C@@H](Cc1ccccc1)C(=O)O].A.L.V.V.[am]}$$$$V2.0)	40	59
CC(C)C[C@H](NC(=O)[C@H](CCC(N)=O)NC(=O)/C=C/C(=O)NCC(=O)NCC(=O)N[C@@H](Cc1ccccc1)C(=O)O)C(=O)N[C@H](C(=O)N[C@H](C(N)=O)C(C)C)C(C)C (HELM PEPTIDE1{[O=C(/C=C/C(=O)[*:2])NCC(=O)NCC(=O)N[C@@H](Cc1ccccc1)C(=O)O].Q.L.V.V.[am]}$$$$V2.0)	54	54
CC[C@H](C)[C@H](NC(=O)[C@H](Cc1ccccc1)NC(=O)/C=C/C(=O)N[C@@H](C)C(=O)NCC(=O)N[C@@H](Cc1ccccc1)C(=O)O)C(=O)N[C@@H](C)C(=O)N[C@H](C(N)=O)C(C)C (HELM PEPTIDE1{[C[C@H](NC(=O)/C=C/C(=O)[*:2])C(=O)NCC(=O)N[C@@H](Cc1ccccc1)C(=O)O].F.I.A.V.[am]}$$$$V2.0)	29	40
CC(C)C[C@H](NC(=O)[C@@H](NC(=O)[C@H](Cc1ccccc1)NC(=O)/C=C/C(=O)NCC(=O)NCC(=O)N[C@@H](Cc1ccccc1)C(=O)O)c1ccccc1)C(=O)N[C@H](C(N)=O)C(C)C (HELM PEPTIDE1{[O=C(/C=C/C(=O)[*:2])NCC(=O)NCC(=O)N[C@@H](Cc1ccccc1)C(=O)O].F.[Phg].L.V.[am]}$$$$V2.0)	40	71
CC[C@H](C)[C@H](NC(=O)[C@H](CCC(N)=O)NC(=O)/C=C/C(=O)N[C@@H](C)C(=O)NCC(=O)N[C@@H](Cc1ccccc1)C(=O)O)C(=O)N[C@@H](C)C(=O)N[C@H](C(N)=O)C(C)C (HELM PEPTIDE1{[C[C@H](NC(=O)/C=C/C(=O)[*:2])C(=O)NCC(=O)N[C@@H](Cc1ccccc1)C(=O)O].Q.I.A.V.[am]}$$$$V2.0)	43	29
CC(C)[C@H](NC(=O)[C@H](C)NC(=O)[C@H](Cc1ccccc1)NC(=O)[C@H](C)NC(=O)/C=C/C(=O)N[C@@H](C)C(=O)NCC(=O)N[C@@H](Cc1ccccc1)C(=O)O)C(N)=O (HELM PEPTIDE1{[C[C@H](NC(=O)/C=C/C(=O)[*:2])C(=O)NCC(=O)N[C@@H](Cc1ccccc1)C(=O)O].A.F.A.V.[am]}$$$$V2.0)	51	18
CC(C)[C@H](NC(=O)[C@H](C)NC(=O)[C@@H](NC(=O)[C@H](Cc1ccccc1)NC(=O)/C=C/C(=O)NCC(=O)NCC(=O)N[C@@H](Cc1ccccc1)C(=O)O)C1CCCCC1)C(N)=O (HELM PEPTIDE1{[O=C(/C=C/C(=O)[*:2])NCC(=O)NCC(=O)N[C@@H](Cc1ccccc1)C(=O)O].F.[O=C([C@@H](N[*:1])C1CCCCC1)[*:2]].A.V.[am]}$$$$V2.0)	65	48
CC(C)C[C@H](NC(=O)[C@H](Cc1ccccc1)NC(=O)[C@H](C)NC(=O)/C=C/C(=O)NCC(=O)NCC(=O)N[C@@H](Cc1ccccc1)C(=O)O)C(=O)N[C@H](C(N)=O)C(C)C (HELM PEPTIDE1{[O=C(/C=C/C(=O)[*:2])NCC(=O)NCC(=O)N[C@@H](Cc1ccccc1)C(=O)O].A.F.L.V.[am]}$$$$V2.0)	68	67
CC(C)C[C@H](NC(=O)[C@H](C)NC(=O)/C=C/C(=O)NCC(=O)NCC(=O)N[C@@H](Cc1ccccc1)C(=O)O)C(=O)N[C@@H](C)C(=O)N[C@H](C(N)=O)C(C)C (HELM PEPTIDE1{[O=C(/C=C/C(=O)[*:2])NCC(=O)NCC(=O)N[C@@H](Cc1ccccc1)C(=O)O].A.L.A.V.[am]}$$$$V2.0)	57	40
CC(C)[C@H](NC(=O)[C@@H](NC(=O)[C@@H](NC(=O)[C@H](C)NC(=O)/C=C/C(=O)NCC(=O)NCC(=O)N[C@@H](Cc1ccccc1)C(=O)O)c1ccccc1)C(C)C)C(N)=O (HELM PEPTIDE1{[O=C(/C=C/C(=O)[*:2])NCC(=O)NCC(=O)N[C@@H](Cc1ccccc1)C(=O)O].A.[Phg].V.V.[am]}$$$$V2.0)	56	36
CC(C)C[C@H](NC(=O)[C@H](Cc1ccccc1)NC(=O)[C@H](CCC(N)=O)NC(=O)/C=C/C(=O)NCC(=O)NCC(=O)N[C@@H](Cc1ccccc1)C(=O)O)C(=O)N[C@H](C(N)=O)C(C)C (HELM PEPTIDE1{[O=C(/C=C/C(=O)[*:2])NCC(=O)NCC(=O)N[C@@H](Cc1ccccc1)C(=O)O].Q.F.L.V.[am]}$$$$V2.0)	62	57
CC(=O)NC[C@H](NC(=O)/C=C/C(=O)NCC(=O)NCC(=O)N[C@@H](Cc1ccccc1)C(=O)O)C(=O)N[C@H](C(=O)N[C@@H](C)C(=O)N[C@H](C(N)=O)C(C)C)c1ccccc1 (HELM PEPTIDE1{[O=C(/C=C/C(=O)[*:2])NCC(=O)NCC(=O)N[C@@H](Cc1ccccc1)C(=O)O].[O=C([C@H](CN[*:3])N[*:1])[*:2]].[Phg].A.V.[am]}|PEPTIDE2{[ac]}$PEPTIDE1,PEPTIDE2,2:R3-1:R2$$$V2.0)	37	36
CC(=O)NC[C@H](NC(=O)/C=C/C(=O)N[C@@H](C)C(=O)NCC(=O)N[C@@H](Cc1ccccc1)C(=O)O)C(=O)N[C@H](C(=O)N[C@@H](C)C(=O)N[C@H](C(N)=O)C(C)C)C1CCCCC1 ({Fumaroyl(AlaGlyPheOH)}-[Dap](Ac)[Chg]AV-NH2)	35	29
CC(C)C[C@H](NC(=O)[C@H](CC(N)=O)NC(=O)/C=C/C(=O)NCC(=O)NCC(=O)N[C@@H](Cc1ccccc1)C(=O)O)C(=O)N[C@H](C(=O)N[C@H](C(N)=O)C(C)C)C(C)C (HELM PEPTIDE1{[O=C(/C=C/C(=O)[*:2])NCC(=O)NCC(=O)N[C@@H](Cc1ccccc1)C(=O)O].N.L.V.V.[am]}$$$$V2.0)	48	52
CC(C)[C@H](NC(=O)[C@H](C)NC(=O)[C@@H](NC(=O)[C@H](Cc1ccccc1)NC(=O)/C=C/C(=O)N[C@@H](C)C(=O)NCC(=O)N[C@@H](Cc1ccccc1)C(=O)O)c1ccccc1)C(N)=O (HELM PEPTIDE1{[C[C@H](NC(=O)/C=C/C(=O)[*:2])C(=O)NCC(=O)N[C@@H](Cc1ccccc1)C(=O)O].F.[Phg].A.V.[am]}$$$$V2.0)	34	47
CC(C)[C@H](NC(=O)[C@H](C)NC(=O)[C@@H](NC(=O)[C@H](CCC(N)=O)NC(=O)/C=C/C(=O)NCC(=O)NCC(=O)N[C@@H](Cc1ccccc1)C(=O)O)C1CCCCC1)C(N)=O (HELM PEPTIDE1{[O=C(/C=C/C(=O)[*:2])NCC(=O)NCC(=O)N[C@@H](Cc1ccccc1)C(=O)O].Q.[O=C([C@@H](N[*:1])C1CCCCC1)[*:2]].A.V.[am]}$$$$V2.0)	40	31
CC(=O)NC[C@H](NC(=O)/C=C/C(=O)N[C@@H](C)C(=O)NCC(=O)N[C@@H](Cc1ccccc1)C(=O)O)C(=O)N[C@H](C(=O)N[C@@H](C)C(=O)N[C@H](C(N)=O)C(C)C)c1ccccc1 (HELM PEPTIDE1{[C[C@H](NC(=O)/C=C/C(=O)[*:2])C(=O)NCC(=O)N[C@@H](Cc1ccccc1)C(=O)O].[O=C([C@H](CN[*:3])N[*:1])[*:2]].[Phg].A.V.[am]}|PEPTIDE2{[ac]}$PEPTIDE1,PEPTIDE2,2:R3-1:R2$$$V2.0)	35	34
CC(C)C[C@H](NC(=O)[C@@H](NC(=O)[C@H](CCC(N)=O)NC(=O)/C=C/C(=O)N[C@@H](C)C(=O)NCC(=O)N[C@@H](Cc1ccccc1)C(=O)O)c1ccccc1)C(=O)N[C@H](C(N)=O)C(C)C (HELM PEPTIDE1{[C[C@H](NC(=O)/C=C/C(=O)[*:2])C(=O)NCC(=O)N[C@@H](Cc1ccccc1)C(=O)O].Q.[Phg].L.V.[am]}$$$$V2.0)	30	68
CC(C)[C@H](NC(=O)[C@H](C)NC(=O)[C@@H](NC(=O)[C@H](C)NC(=O)/C=C/C(=O)N[C@@H](C)C(=O)NCC(=O)N[C@@H](Cc1ccccc1)C(=O)O)C1CCCCC1)C(N)=O (HELM PEPTIDE1{[C[C@H](NC(=O)/C=C/C(=O)[*:2])C(=O)NCC(=O)N[C@@H](Cc1ccccc1)C(=O)O].A.[O=C([C@@H](N[*:1])C1CCCCC1)[*:2]].A.V.[am]}$$$$V2.0)	38	26
